Published values gathered from unrelated publications.
Protocols differ between the studies behind these lines. ≈ marks a conversion by molar mass, not a printed value.

OC[C@H]1O[C@@H](n2cnc3c(NCc4ccccc4)nc(Cl)nc32)[C@@H](F)[C@@H]1F  EC50 (Hepatitis C virus; viral replication, inhibitor; Huh-7; replicon): 2900 nM
CCOC(=O)c1c(N)csc1-c1cn(-c2ccccc2)nc1-c1ccccc1  inhibition zone (Acinetobacter baumannii; microbial growth, well diffusion; 100000 µg/mL): 20 mm
COC(=O)N[C@H](CC(C)C)C(=O)N1CCC[C@H]1C(=O)Nc1cccc(C#CC#Cc2cccc(NC(=O)[C@@H]3CCCN3C(=O)[C@@H](CC(C)C)NC(=O)OC)c2)c1  EC50 (Hepatitis C virus; viral replication, inhibitor, luciferase; Huh-5-2, GETYPE1B; 72 h, replicon): 0.0686 nM
CCCN1C[C@H]2CC[C@@H]3[C@](C)(COC(C)=O)[C@H](OC(C)=O)CC[C@@]3(C)[C@@H]2C[C@@H]1C1=CCOC1=O  inhibition (unidentified human coronavirus; cytopathic effect; MRC5; 25 µM, 72 h): 45.8%
CCn1cc(C(=O)O)c(=O)c2cc(F)c(N3CCNCC3)cc21  MBC (Acinetobacter baumannii; microbial killing, broth dilution; BAA747): 16 µM
COC(=O)N[C@H](C(=O)N1CCC[C@H]1c1nc(-c2ccc(-c3ccc(-c4c[nH]c([C@@H]5CCCN5C(=O)[C@@H](NC(=O)OC)C(C)C)n4)cc3)cc2)c[nH]1)C(C)C  EC50 (Hepatitis C virus; viral replication, inhibitor, luciferase; GETYPE4A; replicon): 0.021 nM
CC(C)Oc1c(NC(=O)c2ccc(NC(=O)c3ccc(NC(=O)[C@H](CC(N)=O)NC(=O)c4ccc(NC(=O)c5ccc(C#N)cn5)cc4)cc3)c(OC(C)C)c2O)ccc(C(=O)O)c1O  MIC (Proteus mirabilis; microbial growth; DSM4479): 8 µg/mL (≈ 9.02 µM)
O=C(CNc1nc(NS(=O)(=O)c2ccccc2)ncc1-c1nc2ccccc2s1)c1ccc(Br)cc1  IC50 (Enterovirus B; plaque formation; BGM, B4): 84 µg/mL
C/C(O)=C1\C(=O)C(CC(C)C)N(C(=O)CCCCCc2ccccc2)C1=O (stereo not drawn)  MIC (Proteus mirabilis; microbial growth; ATCC25933): > 200 µg/mL
O=C(Nc1ccccc1-c1ccc(F)c(F)c1)c1nccnc1C(F)(F)F  EC50 (Colletotrichum orbiculare; microbial growth): > 100 µg/mL
Nc1nc(N)c2ncn([C@@H]3O[C@H](CO)[C@@H](F)[C@@H]3F)c2n1  EC90 (Hepatitis C virus; viral replication, inhibitor; Huh-7; replicon): > 10 µM
Nc1ncnc2c1c([N+](=O)[O-])cn2[C@@H]1C=C(CO)[C@@H](O)[C@H]1O  inhibition (Hepatitis C virus; viral replication, inhibitor, luciferase; Huh7 ET; 20 µM, replicon): 31.5%
CC1(C)OC[C@@]2(C)[C@H]3CC[C@@H]4CN(Cc5ccc(C(F)(F)F)cc5)[C@@H](C5=CCOC5=O)C[C@H]4[C@]3(C)CC[C@H]2O1  inhibition (unidentified human coronavirus; cytopathic effect; MRC5; 25 µM, 72 h): 88.3%
COC(=O)N[C@H](C(=O)N1CCC[C@H]1c1ncc(-c2ccc(-c3ccc(-c4cnc([C@@H]5CCCN5C(=O)[C@@H](NC(=O)OC)C(C)C)[nH]4)cc3)cc2)[nH]1)C(C)C  EC50 (Hepatitis C virus; viral replication, inhibitor; HeLa, GETYPE2A; replicon): 0.0037 nM
CCOC(=O)N[C@H](C(=O)N1CCC[C@H]1C(=O)Nc1ccc(C#CC#Cc2ccc(NC(=O)[C@@H]3CCCN3C(=O)[C@@H](NC(=O)OCC)C(C)C)cc2)cc1)C(C)C  EC50 (Hepatitis C virus; viral replication, inhibitor, luciferase; Huh-5-2, GETYPE1B; 72 h, replicon): 90 nM
COc1ccc(CN2C[C@H]3CC[C@@H]4[C@](C)(COC(C)=O)[C@H](OC(C)=O)CC[C@@]4(C)[C@@H]3C[C@@H]2C2=CCOC2=O)cc1  inhibition (unidentified human coronavirus; cytopathic effect; MRC5; 25 µM, 72 h): 5.1%
Oc1ccc(/C=C/c2cc(O)cc(O)c2)cc1  IC50 (Leishmania tarentolae; parasite growth, resazurin; 48 h, promastigote): 79.8 µM
COc1nc(Cl)nc2c1ncn2[C@@H]1O[C@H](CO)[C@@H](F)[C@@H]1F  EC90 (Hepatitis C virus; viral replication, inhibitor; Huh-7; replicon): > 10 µM
Cc1c(NC(=O)CC2=NC(=O)CS2)c(=O)n(-c2ccccc2)n1C  inhibition zone (Acinetobacter baumannii; microbial growth, well diffusion; 100000 µg/mL): 26 mm
Nc1nc(-c2ccccc2)nc2[nH]nc(Nc3ccc(C(F)(F)F)cc3)c12  IC50 (Enterovirus B; cytopathic effect; HeLa, CVB3): 0.14 µM
CCCCCCC/C=C/C(=O)N1C(=O)/C(=C(\O)CCCC)C(=O)C1CC(C)C (stereo not drawn)  MIC (Proteus mirabilis; microbial growth; ATCC25933): > 200 µg/mL
C[C@@]1(O)[C@H](O)[C@@H](CO)O[C@H]1n1ccc(N)nc1=O  EC90 (Hepatitis C virus; viral replication, inhibitor; Huh-7; replicon): 5.8 µM
CCCCCCC/C=C/C(=O)N1C(=O)/C(=C(/C)O)C(=O)C1Cc1ccc(OC(C)(C)C)cc1 (stereo not drawn)  MIC (Proteus mirabilis; microbial growth; ATCC25933): > 200 µg/mL
NC(=O)c1ncn([C@@H]2O[C@H](CO)[C@@H](O)[C@H]2O)n1  IC50 (Enterovirus B; cytopathic effect; Vero, B3 CVB3): 1580 µM
N#CC(=Cc1ccccc1O)C1=NC(=O)C(=Cc2cn(-c3ccccc3)nc2-c2ccccc2)S1  MBC (Acinetobacter baumannii; microbial killing, broth dilution): 0.25 µg/mL
COC(=O)N[C@H](C(=O)N1CCC[C@H]1C(=O)Nc1cccc(C#CC#Cc2cccc(NC(=O)[C@@H]3CCCN3C(=O)[C@@H](NC(=O)OC)C(C)C)c2)c1)C(C)C  EC50 (Hepatitis C virus; viral replication, inhibitor, luciferase; Huh-5-2, GETYPE1B; 72 h, replicon): 0.121 nM
Nc1nc(Cl)c2ncn([C@@H]3O[C@H](CO)[C@@H](F)[C@@H]3F)c2n1  EC90 (Hepatitis C virus; viral replication, inhibitor; Huh-7; replicon): > 10 µM
CCCCCCC/C=C/C(=O)N1C(=O)/C(=C(/C)O)C(=O)C1CO (stereo not drawn)  MIC (Proteus mirabilis; microbial growth; ATCC25933): > 200 µg/mL
[N-]=[N+]=Nc1nc(N=[N+]=[N-])c2ncn([C@@H]3O[C@H](COC(=O)c4ccccc4)[C@@H](F)[C@@H]3F)c2n1  EC50 (Hepatitis C virus; viral replication, inhibitor; Huh-7; replicon): > 10000 nM
CCCCCCC/C=C/C(=O)N1C(=O)/C(=C(\O)c2ccc(O)cc2)C(=O)C1CC(C)C (stereo not drawn)  MIC (Proteus mirabilis; microbial growth; ATCC25933): > 200 µg/mL
CC(=O)OC[C@@]1(C)[C@H]2CC[C@@H]3CN(Cc4ccccc4C)[C@@H](C4=CCOC4=O)C[C@H]3[C@]2(C)CC[C@H]1OC(C)=O  inhibition (unidentified human coronavirus; cytopathic effect; MRC5; 25 µM, 72 h): 71.4%
CC(C)COC(=O)N[C@H](C(=O)N1CCC[C@H]1C(=O)Nc1cccc(C#CC#Cc2cccc(NC(=O)[C@@H]3CCCN3C(=O)[C@@H](NC(=O)OCC(C)C)C(C)C)c2)c1)C(C)C  EC50 (Hepatitis C virus; viral replication, inhibitor, luciferase; Huh-5-2, GETYPE1B; 72 h, replicon): 380 nM
COc1ccc(CN2C[C@H]3CC[C@@H]4[C@](C)(CO)[C@H](O)CC[C@@]4(C)[C@@H]3C[C@@H]2C2=CCOC2=O)cc1  inhibition (unidentified human coronavirus; cytopathic effect; MRC5; 25 µM, 72 h): 1.9%
O=C(O)c1cn(C2CC2)c2cc(N3CCNCC3)c(F)cc2c1=O  MBC (Acinetobacter baumannii; microbial killing, broth dilution): 0.25 µg/mL
Cc1ccc(S(=O)(=O)Nc2nc(N)c(-c3nc4ccccc4s3)c(-c3ccc(Cl)cc3)n2)cc1  IC50 (Enterovirus B; plaque formation; BGM, B4): 74 µg/mL
CCOC(=O)N[C@@H](C(=O)N1CCC[C@@H]1C(=O)Nc1cccc(C#CC#Cc2cccc(NC(=O)[C@H]3CCCN3C(=O)[C@H](NC(=O)OCC)C(C)C)c2)c1)C(C)C  EC50 (Hepatitis C virus; viral replication, inhibitor, luciferase; Huh-5-2, GETYPE1B; 72 h, replicon): > 10000 nM
N#CC(=Cc1ccc(Cl)cc1)C1=NC(=O)C(=Cc2cn(-c3ccccc3)nc2-c2ccccc2)S1  inhibition zone (Acinetobacter baumannii; microbial growth, well diffusion; 100000 µg/mL): 20 mm
Nc1nc(NS(=O)(=O)c2ccccc2)ncc1-c1nc2ccccc2s1  IC50 (Enterovirus B; plaque formation; BGM, B4): 85 µg/mL
CC(=O)OC[C@@]1(C)[C@H]2CC[C@@H]3CN(Cc4cccc(Cl)c4)[C@@H](C4=CCOC4=O)C[C@H]3[C@]2(C)CC[C@H]1OC(C)=O  inhibition (unidentified human coronavirus; cytopathic effect; MRC5; 25 µM, 72 h): 116%
CCOC(=O)N[C@H](CC(C)C)C(=O)N1CCC[C@H]1C(=O)Nc1cccc(C#CC#Cc2cccc(NC(=O)[C@@H]3CCCN3C(=O)[C@@H](CC(C)C)NC(=O)OCC)c2)c1  EC50 (Hepatitis C virus; viral replication, inhibitor, luciferase; Huh-5-2, GETYPE1B; 72 h, replicon): 0.0411 nM
Cc1cn([C@H]2C[C@H](N=[N+]=[N-])[C@@H](CO)O2)c(=O)[nH]c1=O  EC90 (Hepatitis C virus; viral replication, inhibitor; Huh-7; replicon): > 10 µM
CC(=O)OC[C@@]1(C)[C@H]2CC[C@@H]3CN(Cc4ccc(Br)cc4)[C@@H](C4=CCOC4=O)C[C@H]3[C@]2(C)CC[C@H]1OC(C)=O  inhibition (unidentified human coronavirus; cytopathic effect; MRC5; 25 µM, 72 h): 107%
Cc1ccc(-c2nn(-c3ccccc3)cc2C=C(C#N)C2=NC(=O)CS2)cc1  inhibition zone (Acinetobacter baumannii; microbial growth, well diffusion; 100000 µg/mL): 20 mm
CC(=O)OC[C@@]1(C)[C@H]2CC[C@@H]3CN(Cc4ccc(O)cc4)[C@@H](C4=CCOC4=O)C[C@H]3[C@]2(C)CC[C@H]1OC(C)=O  inhibition (unidentified human coronavirus; cytopathic effect; MRC5; 25 µM, 72 h): 50.4%
COc1nc(OC)c2ncn([C@@H]3O[C@H](CO)[C@@H](F)[C@@H]3F)c2n1  EC50 (Hepatitis C virus; viral replication, inhibitor; Huh-7; replicon): > 10000 nM
